Source: PubChem (Broad Institute)
In the library only some 2.1% were active in any assay of this set; here they are far more common.
PAX8 reporter = inhibitors of PAX8-driven TPO luciferase reporter, primary screen, RMG-I cells, single concentration; SteadyGlo, 24 h; inhibition, % at 12.6 µM; AID 652154, 2013; actives 1.2% (n = 360,000);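 active means mean replicate inhibition at least 60% with every replicate also reaching 60%; inconclusive means only one of the two criteria is met; inactive means mean below 60% and not all replicates reaching 60%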;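 further: luciferase light reporting Pax8 driven TPO promoter activity; plate controls were median of neutral control wells for no effect and mitoxantrone controls for full effect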
EBV LMP1 NFkB = EBV LMP1-driven NF-kappaB luciferase reporter inhibitors, primary screen, cell-based, luminescence, single point; inhibition, % at 12.5 µM; LMP1-induced NF-kappaB luciferase reporter cells; AID 504558, 2011; actives 0.69% (n = 350,000); in the data active means inhibition above about 41%; inconclusive means no clear call, values can overlap the other calls;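 further: 0% = neutral control wells and 100% = reference inhibitor control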
EWS-Fli inh = EWS/Fli-driven NR0B1 reporter inhibitors, primary screen, A673 cells, NR0B1 luciferase, luminescence, MLPCN library; AID 651661, 2012; viability-normalised; actives 0.67% (n = 350,000); inhibition, % at 12.6 µM;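 active means mean inhibition of at least 50% after viability correction, with every replicate also passing that limit; inconclusive means mean reaches 50% but only one of two replicates passes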;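 further: firefly luciferase signal divided by Alamar Blue viability fluorescence both relative to DMSO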
aSyn 5UTR inh = MLPCN primary screen, SNCA 5' untranslated region | alpha-synuclein 5'UTR reporter, inhibitor activity | inhibition, % (tested at 7.5 µM) | actives 0.82% (n = 300,000) | AID 1813, 2009; in the data active means inhibition above about 60%; inconclusive means no clear call, values can overlap the other calls;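 further: H4 neuroglioblastoma cells stably carrying SNCA 5'UTR luciferase fusion; 0% = DMSO wells and 100% = positive control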
FN deposition inh = inhibitors of fibronectin matrix deposition, primary screen, AH1F cells, Alexa488-fibronectin fluorescence, plate reader; actives 0.086% (n = 350,000); AH1F fibroblasts, overnight; inhibition, % at 12.6 µM;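 active means mean inhibition across replicates of 30% or more, regardless of how many single replicates reach that level; inconclusive means mean under 30% yet at least half of replicates reach 30%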;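 further: positive control wells lacked labelled fibronectin entirely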
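Material – AH1F fibroblast monolayer, labelled fibronectin deposition · Reagent – labelled fibronectin 24 nM · Timing – 1 h adhesion, overnight exposure · Measured by – fluorescence at 485 nm excitation, 525 nm emission · Read-out – inhibition of fibronectin deposition signal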
Shn3 3UTR inh = reduction of Shn3 3'UTR firefly luciferase signal, primary screen, Schnurri-3 inhibitor project, cell-based, Clone20 osteoblasts, set 2; actives 0.52% (n = 360,000); inhibition, % at 12.5 µM; Clone20 osteoblast Shn3 3'UTR firefly luciferase, 24 h; AID 588674, 2011;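 active means mean inhibition of at least 75% with every replicate also reaching 75%; inconclusive means mean inhibition at least 75% but some replicate below; inactive means mean inhibition below 75%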;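 further: 0% = median of neutral control wells and 100% = pilot-screen positive control compound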
Starred values were filed as active, the others as inactive; ? = inconclusive; . = no result shown; ! = not confirmed by another sample.

SMILES	PAX8 reporter	EBV LMP1 NFkB	EWS-Fli inh	aSyn 5UTR inh	FN deposition inh	Shn3 3UTR inh
COc1ccc(-c2ccc3c(c2)[C@@H]2[C@@H](CCN2S(=O)(=O)c2ccc(F)cc2)[C@@H](CO)N3C)cc1	7	.	9	.	-7	.
O=C1c2ccccc2NC(c2ccc(-c3ccccc3F)o2)N1O (stereo unspecified)	-65	-18	-74	.	15	-66
COc1ccc(NC(=O)Nc2ccc3c(c2)CC(=O)N([C@H](C)CO)C[C@H](C)[C@@H](CN(C)Cc2ccc(C(F)(F)F)cc2)O3)cc1	67*	.	14	.	.	.
O=C(NCC(c1cccs1)N1CCOCC1)c1cc([N+](=O)[O-])cc([N+](=O)[O-])c1 (stereo unspecified)	33	3	-1	-4	5	27
C[C@H](CO)N1C[C@H](C)[C@H](CN(C)Cc2ccccc2)Oc2c(NS(C)(=O)=O)cccc2C1=O	-3	.	1	.	.	.
C[C@H](CO)N1C[C@H](C)[C@H](CN(C)S(C)(=O)=O)Oc2ccc(NC(=O)CCC(F)(F)F)cc2CC1=O	5	.	-3	.	.	.
COc1ccc(C(=O)NC(=S)NNC(=O)c2ccc3ccccc3n2)cc1	5	49*	-5	73*	3	90*
O=C(C[C@@H]1C[C@@H]2c3cc(NC(=O)NC4CCCC4)ccc3O[C@@H]2[C@@H](CO)O1)NCc1ccc(-c2ccccc2)cc1	5	.	3	.	6	.
CC(C)NC(=O)Nc1ccc2c(c1)CC(=O)N([C@@H](C)CO)C[C@H](C)[C@@H](CN(C)C)O2	0	.	.	.	-14	.
COc1ccc(CCn2c(C3CCCCC3)nc3c(c(=O)c4ccccc4n3C)c2=O)cc1	40	.	56*	75*	3	26
COc1ccc(C(=O)Nc2nc3ccccc3[nH]2)cc1	?	55*	76*	71*	7	17
COc1cccc(-c2ccc(C3[C@H]4CNC[C@@H]3N4Cc3ccc(F)cc3)cc2)c1 (stereo partly specified)	-1	.	63*!	.	-12	.
Cc1ccc(C(=O)/C=C/c2ccc(-c3ccc(C)cc3)o2)cc1	9	-15	.	-73	-1	92*
Cc1ccc2nc(NNC(=O)c3ccc(S(=O)(=O)N4CCc5ccccc5C4)cc3)sc2c1	90*	59*	26	96*	11	94*
COc1ccccc1NC(=O)N1CCCCN2[C@H](C1)[C@H](c1ccc(-c3cccc(C)c3)cc1)[C@@H]2CO	35	.	30	.	.	.
Cc1cccc(N2CCN(C(=S)Nc3ccc4nc(N5CCN(C)CC5)cc(C)c4c3)CC2)c1C	5	82*	56*	95*	4	85
CCOc1cc2c(c3c1C(c1ccccc1)N(S(=O)(=O)c1ccc(C)cc1)C3)C(=O)C=CC2=O (stereo unspecified)	5	.	62*	.	-2	99*
COc1ccc(CN(C)C[C@H]2Oc3ccc(NC(=O)NC4CCCCC4)cc3C(=O)N([C@@H](C)CO)C[C@H]2C)cc1	5	.	-5	.	.	.
COc1ccc(C(=O)CN(CCC(=O)O)S(=O)(=O)c2ccc([N+](=O)[O-])cc2)cc1	-24	61*	-7	.	-2	4
C[C@H](CO)N1C[C@H](C)[C@@H](CN(C)Cc2ccccc2)Oc2ncc(-c3cccnc3)cc2C1=O	.	.	-10	.	-4	.
O=C(C[C@H]1C[C@@H]2c3cc(NC(=O)C4CCOCC4)ccc3O[C@@H]2[C@H](CO)O1)NCc1ccccc1F	-3	.	0	.	-21	.
CC(C)NC(=O)N1CC2(C1)[C@H](c1ccccc1)[C@H](CO)N2C(=O)C1CCCC1	.	.	.	.	4	.
Cc1cc(OCC(=O)Nc2cnn(CCCC(=O)O)c2)ccc1[N+](=O)[O-]	-14	-1	-1	1	-8	-1
Cn1cccc1/C=C1\CCc2ccccc2C1=O	31	16	55*	-54	-7	7
C=CCN1Cc2ccccc2[C@H]2OC(c3ccc(OCCCO)cc3)=N[C@@]2(CC=C)C1=O	24	.	11	.	.	.
C=C1C(=O)OC2C=C(CO)C3OC3C3OC3(C)CC(OC(=O)/C(=C/C)COC(C)=O)C12 (stereo unspecified)	83*	70*	37	.	-1	93*
N#Cc1ccc(NC(=O)Nc2cccc(C#N)c2)cc1	1	4	-1	-33	-1	12
C[C@H](CO)N1C[C@H](C)[C@H](CN(C)CC2CCOCC2)Oc2ncc(-c3cccc(F)c3)cc2C1=O	7	.	-2	.	.	.
Cc1cc(NC(=O)CSc2nc3ccccc3c(=O)n2C2CCCC2)no1	.	14	.	86*	11	14
